Measurements gathered from unrelated publications.
Lines come from different studies, so protocols differ.

COc1cc(C(=O)NC2CCN(C)CC2)c(F)cc1Nc1ncc(C(F)(F)F)c(Oc2cccc3c2C(=O)N(C)C3)n1
Vd/F (human, plasma; oral, 100 mg, multiple doses, once daily, patients): 284 L

Cc1nc(-c2cnc(NC(C)C)n(C)c2=O)ccc1Oc1ccnc(-c2cnn(C)c2)c1
Cmax (female mouse, plasma; oral, 3.75 mg/kg, single dose): 2780 ng/mL

COc1ccc([C@@H]2CN(C(=O)[C@@H](O)CO)C[C@@]2(C)[C@@H](C)O)cc1OC1CN(c2ccc(C)cn2)C1
Vd/F (human, plasma; oral, 5 mg, single dose, healthy volunteers): 46.4 L

Cc1cc(Nc2cc(N3CCN(C)CC3)nc(/C=C/c3ccccc3)n2)n[nH]1
Vd/F (human, plasma; oral, 60 mg/m², multiple doses, patients): 699 L

CC(C)(Sc1ccncc1-c1ccc(C#N)c2ccccc12)C(=O)O
Vd/F (male human, plasma; oral, 20 mg, single dose, fasted, healthy volunteers): 328 L

C[C@@]1(c2cc(NC(=O)c3ccc(C#N)cn3)ccc2F)C=CSC(N)=N1
Vd/F (human, plasma; oral, 10 mg, single dose): 210 L

CCNCCCNC/C=C\CNCCCNCC
Vd (human, plasma; intravenous, 50 mg, patients, infusion): 2.12 L/kg

CC(C)(C)c1ccc(O)c(CN(Cc2cc(C(C)(C)C)ccc2O)C2CCC(NC(N)=O)CC2)c1 (centres unmarked)
Cmax (male C57BL/6 mouse, brain; intraperitoneal, 10 mg/kg, single dose): 1070 ng/g
